Test results: ChEMBL document CHEMBL3352107, “Development of radamide analogs as Grp94 inhibitors” (Bioorg Med Chem, 2014)
Calls of active or inactive are those of the source. The rule behind the calls is not given here.

Legend:
[1] = molecular target: Heat shock protein HSP 90-alpha (Homo sapiens) (UniProt P07900); assay: Inhibition of Hsp90alpha in human MDA-MB-231 cells assessed as Akt degradation at 60 uM by Western blot analysis; assay type: cell-based
Method in brief: (§1)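 Cells plated in 6-well plates and exposed 24 h to high and low compound concentrations, 15 μM radicicol, or DMSO only (0.25% DMSO final). Lysed in MPER with protease inhibitors on ice and clarified at 4°C. Protein measured by BCA. 20 μg per lane run reducing on SDS-PAGE, blotted to PVDF and probed with specific antibodies, HRP secondary, chemiluminescence. For IGF-II, medium volumes normalized to equal actin were blotted.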

[2] = molecular target: Endoplasmin (Homo sapiens) (UniProt P14625); assay: Inhibition of recombinant Grp94 (unknown origin) assessed as tracer bound at 25 uM after 24 hrs by fluorescence polarization assay relative to control; parameters: scale not given: the % may be the effect or the level left
Method in brief: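 Single-point screen at 25 μM. Recombinant cGrp94 (10 nM) and FITC-geldanamycin tracer (6 nM) incubated 24 h at 4°C with rocking in HEPES pH 7.3 buffer containing molybdate, DTT, NP-40 and BGG (1% DMSO). Polarization read at 485/528 nm. Percent tracer bound scaled between DMSO mP (100%) and free tracer mP (0%). Geldanamycin 50 nM was the positive control. Triplicate.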

[3] = system: MDA-MB-231; assay: Antiproliferative activity against human MDA-MB-231 cells after 72 hrs by MTS/PMS proliferation assay; assay type: functional, cell-based; settings: MDA-MB-231, 72 h
Method in brief: (§2)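 Cells kept in RPMI1640 (RPMI 8226) or DMEM (MDA-MB-231) with nonessential amino acids, 2 mM L-glutamine, penicillin/streptomycin and 10% FBS at 37°C, 5% CO2. Seeded at 2000/well, attached overnight, then given compound across a concentration range in 1% DMSO final for 72 h. Viable cells read by MTS/PMS. 1% DMSO wells set as 100%. IC50 from separate triplicate experiments.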

[4] = system: MDA-MB-231; assay: Cytotoxicity against human MDA-MB-231 cells at 2.5 to 25 uM after 24 hrs; assay type: cell-based; settings: mda-mb-231, 24 h
[5] = system: MDA-MB-231; assay: Inhibition of cell migration in human MDA-MB-231 cells assessed as reduction of cell migrated into scratched area after 16 to 24 hrs by wound healing assay; assay type: functional, cell-based
Method in brief: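 Cells seeded at 200000/well and grown 24 h to a confluent monolayer at 37°C, 5% CO2. Each well scratched with a sterile pipet tip and photographed at 0 h. Compound added at 2.5 up to 25 μM (0.25% DMSO final). Migration into the wound photographed at 16 and 24 h. Quadruplicate wells on two different days.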

[6] = molecular target: Endoplasmin (Homo sapiens) (UniProt P14625); assay: Binding affinity to Gpr94 in human MDA-MB-231 cells assessed as conformational change using 9G10 antibody by immunoblotting analysis; assay type: cell-based
Method in brief: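 MDA-MB-231 cells treated overnight at 10 μM (high) or 1 μM (low). Radicicol 15 μM was the positive control and DMSO the negative control. Detergent lysates immunoprecipitated with the conformation-specific anti-Grp94 antibody 9G10, which recognizes only open, unliganded Grp94, on protein G magnetic beads. Precipitates immunoblotted for Grp94.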

[7] = molecular target: Endoplasmin (Homo sapiens) (UniProt P14625); assay: Inhibition of Gpr94 in human MDA-MB-231 cells assessed as decrease in IGF-II secretion at 1 to 10 uM by Western blot analysis; assay type: cell-based; method in brief: as §1
[8] = molecular target: Heat shock protein HSP 90-alpha (Homo sapiens) (UniProt P07900); assay: Inhibition of Hsp90alpha in human MDA-MB-231 cells assessed as cyclin D1 degradation at 60 uM by Western blot analysis; assay type: cell-based; method in brief: as §1
[9] = Antiproliferative activity against human RPMI18226 cells after 72 hrs by MTS/PMS proliferation assay; assay type: functional, cell-based; settings: RPMI18226, 72 h; method in brief: as §2
[10] = molecular target: Endoplasmin (Homo sapiens) (UniProt P14625); assay: Binding affinity to Gpr94 in human RPMI18226 cells using 9G10 antibody by immunoblotting analysis; assay type: cell-based
Method in brief: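 Radicicol 15 μM was the positive control and DMSO the negative control. Detergent lysates pulled down with conformation-specific anti-Grp94 antibody 9G10 on protein G magnetic beads, then immunoblotted for Grp94.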

[11] = molecular target: Endoplasmin (Homo sapiens) (UniProt P14625); assay: Inhibition of Gpr94 in human RPMI18226 cells assessed as decrease in IGF-II secretion at 0.25 to 2 fold antiproliferative IC50 concentration by Western blot analysis; assay type: cell-based; method in brief: as §1
[12] = molecular target: Heat shock protein HSP 90-alpha (Homo sapiens) (UniProt P07900); assay: Inhibition of Hsp90alpha in human RPMI18226 cells assessed as Akt degradation at 0.5 to 5 fold antiproliferative IC50 concentration by Western blot analysis; assay type: cell-based; method in brief: as §1
[13] = molecular target: Heat shock protein HSP 90-alpha (Homo sapiens) (UniProt P07900); assay: Inhibition of Hsp90alpha in human RPMI18226 cells assessed as cyclin D1 degradation at 0.5 to 5 fold antiproliferative IC50 concentration by Western blot analysis; assay type: cell-based; method in brief: as §1
[14] = molecular target: Heat shock protein HSP 90-alpha (Homo sapiens) (UniProt P07900); assay: Inhibition of Hsp90alpha in human MDA-MB-231 cells assessed as Akt degradation at 80 uM by Western blot analysis; assay type: cell-based; method in brief: as §1
[15] = molecular target: Heat shock protein HSP 90-alpha (Homo sapiens) (UniProt P07900); assay: Inhibition of Hsp90alpha in human MDA-MB-231 cells assessed as cyclin D1 degradation at 80 uM by Western blot analysis; assay type: cell-based; method in brief: as §1
[16] = molecular target: Heat shock protein HSP 90-alpha (Homo sapiens) (UniProt P07900); assay: Inhibition of Hsp90alpha in human RPMI18226 cells assessed as Akt degradation at 5 fold antiproliferative IC50 concentration by Western blot analysis; assay type: cell-based; method in brief: as §1
[17] = molecular target: Heat shock protein HSP 90-alpha (Homo sapiens) (UniProt P07900); assay: Inhibition of Hsp90alpha in human RPMI18226 cells assessed as cyclin D1 degradation at 5 fold antiproliferative IC50 concentration by Western blot analysis; assay type: cell-based; method in brief: as §1
[18] = molecular target: Endoplasmin (Homo sapiens) (UniProt P14625); assay: Inhibition of recombinant Grp94 (unknown origin) assessed as tracer bound at 25 uM after 24 hrs by fluorescence polarization assay relative to HSP90alpha (unknown origin)
Method in brief: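 Compounds at 25 μM incubated 24 h with either cGrp94 or Hsp90α plus FITC-geldanamycin tracer (1% DMSO) to compare the two isoforms. Fluorescence polarization gave percent tracer bound, with DMSO as 100% and free tracer as 0%. Geldanamycin 50 nM was the positive control. Triplicate.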

Endoplasmin (Homo sapiens), sequence (P14625 whole entry, canonical isoform): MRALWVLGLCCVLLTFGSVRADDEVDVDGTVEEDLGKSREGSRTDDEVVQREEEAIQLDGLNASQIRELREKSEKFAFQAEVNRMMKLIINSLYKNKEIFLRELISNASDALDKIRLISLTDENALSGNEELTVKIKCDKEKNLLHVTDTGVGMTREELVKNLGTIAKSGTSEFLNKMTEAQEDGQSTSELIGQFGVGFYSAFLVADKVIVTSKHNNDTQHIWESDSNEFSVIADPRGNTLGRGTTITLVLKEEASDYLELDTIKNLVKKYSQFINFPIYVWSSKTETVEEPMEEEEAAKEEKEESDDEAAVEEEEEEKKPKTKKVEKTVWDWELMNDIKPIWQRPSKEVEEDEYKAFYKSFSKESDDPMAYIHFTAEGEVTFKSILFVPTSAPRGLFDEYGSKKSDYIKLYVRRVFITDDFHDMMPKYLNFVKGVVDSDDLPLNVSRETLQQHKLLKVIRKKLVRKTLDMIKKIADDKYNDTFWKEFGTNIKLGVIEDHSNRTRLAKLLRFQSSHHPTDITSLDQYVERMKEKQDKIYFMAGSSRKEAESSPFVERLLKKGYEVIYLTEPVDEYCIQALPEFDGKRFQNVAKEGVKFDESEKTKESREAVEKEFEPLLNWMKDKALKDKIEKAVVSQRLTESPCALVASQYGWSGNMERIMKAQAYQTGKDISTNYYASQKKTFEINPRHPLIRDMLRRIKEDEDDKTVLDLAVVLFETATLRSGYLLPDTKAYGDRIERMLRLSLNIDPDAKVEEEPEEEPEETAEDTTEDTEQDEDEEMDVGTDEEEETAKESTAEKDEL

SMILES	Activity [2]	also measured
COC(=O)c1c(O)cc(O)c(Cl)c1CCC(=O)Nc1ccccn1	1%	inhibition [1]: inactive; IC50 [3]: 12 µM; Activity [4]: Non-toxic; inhibition [5]: Dose-dependent effect; Activity [6]: Dose-dependent effect; inhibition [7]: Active; inhibition [8]: inactive; IC50 [9]: 9.12 µM; Activity [10]: Dose-dependent effect; inhibition [11]: Active; inhibition [12]: inactive; inhibition [13]: inactive
COC(=O)c1c(O)cc(O)c(Cl)c1CCC(=O)Nc1cccnn1	12.2%	–
COC(=O)c1c(O)cc(O)c(Cl)c1CCC(=O)Nc1ncccn1	16.7%	–
COC(=O)c1c(O)cc(O)c(Cl)c1CCC(=O)Nc1nncs1	8.7%	–
COC(=O)c1c(O)cc(O)c(Cl)c1CCC(=O)Nc1ccccc1	19.8%	–
COC(=O)c1c(O)cc(O)c(Cl)c1CCC(=O)Nc1cncnc1	11.6%	–
COC(=O)c1c(O)cc(O)c(Cl)c1CCC(=O)Nc1ccc(F)cc1	10.9%	–
COC(=O)c1c(O)cc(O)c(Cl)c1CCC(=O)Nc1ccccc1OC	16.1%	–
COC(=O)c1c(O)cc(O)c(Cl)c1CCC(=O)Nc1ncc(Br)s1	27.7%	–
COC(=O)c1c(O)cc(O)c(Cl)c1CCC(=O)Nc1nccs1	6.6%	IC50 [3]: 16 µM; Activity [4]: Non-toxic; inhibition [5]: Dose-dependent effect; Activity [6]: Dose-dependent effect; inhibition [7]: Active; inhibition [14]: Active; inhibition [15]: Active; IC50 [9]: 7.83 µM; Activity [10]: Dose-dependent effect; inhibition [11]: Active; inhibition [16]: Active; inhibition [17]: Active
COC(=O)c1c(O)cc(O)c(Cl)c1CCC(=O)Nc1cccc(OC)c1	27.4%	–
COC(=O)c1c(O)cc(O)c(Cl)c1CCC(=O)Nc1ccccc1Cl	0.1%	Ratio [18]: 8
COC(=O)c1c(O)cc(O)c(Cl)c1CCC(=O)Nc1ccc(Br)cc1	2.1%	Ratio [18]: 27
COC(=O)c1c(O)cc(O)c(Cl)c1CCC(=O)N(c1ccccc1)C(C)C	30.2%	–
COC(=O)c1c(O)cc(O)c(Cl)c1CCC(=O)Nc1cccc(C(F)(F)F)c1	39.4%	–
COC(=O)c1c(O)cc(O)c(Cl)c1CCC(=O)Nc1ncccc1Br	0.2%	–

SMILES	Activity [2]	also measured
COC(=O)c1c(O)cc(O)c(Cl)c1CCC(=O)Nc1ccc(O)cc1	6.5%	–
COC(=O)c1c(O)cc(O)c(Cl)c1CCC(=O)Nc1ccc(N)cc1	15.7%	–
COC(=O)c1c(O)cc(O)c(Cl)c1CCC(=O)Nc1ccc(Br)c(Cl)c1	71.4%	–
COC(=O)c1c(O)cc(O)c(Cl)c1CCC(=O)Nc1ccccc1C(F)(F)F	13.4%	–
COC(=O)c1c(O)cc(O)c(Cl)c1CCC(=O)Nc1cc(Cl)ccn1	7.7%	–
COC(=O)c1c(O)cc(O)c(Cl)c1CCC(=O)Nc1ccccc1O	18%	–
COC(=O)c1c(O)cc(O)c(Cl)c1CCC(=O)Nc1ccc(-c2ccccc2)cc1	85%	–
COC(=O)c1c(O)cc(O)c(Cl)c1CCC(=O)Nc1cccc(Cl)c1	0.1%	Ratio [18]: 25
COC(=O)c1c(O)cc(O)c(Cl)c1CCC(=O)Nc1ccccc1F	16.3%	–
CCN(C(=O)CCc1c(Cl)c(O)cc(O)c1C(=O)OC)c1ccccc1	18.6%	–
COC(=O)c1c(O)cc(O)c(Cl)c1CCC(=O)Nc1cccc(N)c1	17.4%	–
COC(=O)c1c(O)cc(O)c(Cl)c1CCC(=O)Nc1cccc(Cl)n1	1.4%	–
COC(=O)c1c(O)cc(O)c(Cl)c1CCC(=O)N(C)c1ccccc1	16.7%	–
COC(=O)c1c(O)cc(O)c(Cl)c1CCC(=O)Nc1ccc(I)cc1	29.8%	–
COC(=O)c1c(O)cc(O)c(Cl)c1CCC(=O)Nc1ccc(C#N)cc1	5.4%	–
COC(=O)c1c(O)cc(O)c(Cl)c1CCC(=O)Nc1ccc(C(C)C)cc1	59%	–
